Key:
[1] = target: T1, Prostaglandin G/H synthase 2 (Homo sapiens, UniProt P35354); test: Inhibition of COX2 (unknown origin) using arachidonic acid as substrate pretreated for 10 mins followed by substrate addition and measured after 2 mins by ELISA
T1 sequence (P35354 whole entry): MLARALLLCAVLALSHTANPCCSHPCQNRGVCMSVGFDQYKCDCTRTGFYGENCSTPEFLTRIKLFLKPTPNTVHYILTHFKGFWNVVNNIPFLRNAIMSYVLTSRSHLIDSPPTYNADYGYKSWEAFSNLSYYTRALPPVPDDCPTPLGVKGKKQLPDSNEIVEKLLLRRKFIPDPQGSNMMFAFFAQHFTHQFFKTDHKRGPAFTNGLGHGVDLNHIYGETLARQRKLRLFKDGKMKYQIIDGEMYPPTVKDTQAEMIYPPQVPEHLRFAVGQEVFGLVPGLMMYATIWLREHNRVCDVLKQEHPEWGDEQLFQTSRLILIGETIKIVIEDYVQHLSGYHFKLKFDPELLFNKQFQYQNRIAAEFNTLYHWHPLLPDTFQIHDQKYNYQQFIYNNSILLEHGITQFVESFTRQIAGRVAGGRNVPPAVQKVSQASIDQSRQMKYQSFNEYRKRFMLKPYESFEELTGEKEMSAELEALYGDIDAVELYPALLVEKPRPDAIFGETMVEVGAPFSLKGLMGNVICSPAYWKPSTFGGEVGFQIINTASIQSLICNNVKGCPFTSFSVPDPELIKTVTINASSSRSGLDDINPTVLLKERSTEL

[2] = test system: MCF7; test: Antiproliferative activity against human MCF7 cells after 48 hrs by MTT assay; format: functional, cell-based; conditions: MCF7, 48 h
[3] = test system: B16-F10; test: Antiproliferative activity against mouse B16F10 cells after 48 hrs by MTT assay; format: functional, cell-based; conditions: B16-F10, 48 h
How it was run: (§1)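 Cells kept in DMEM with 10% FBS, penicillin/streptomycin, 37 °C, 5% CO₂. Seeded at 5 × 10⁴ cells/well and allowed to adhere 12 h. Exposed to 0, 0.1, 1, 10 and 100 μM (final) for 48 h. Viability read by MTT reduction at OD 570 nm with 630 nm reference. IC50 reported as mean ± SD of three independent experiments.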

[4] = test system: A549; test: Antiproliferative activity against human A549 cells after 48 hrs by MTT assay; format: functional, cell-based; conditions: A549, 48 h; how it was run: as §1
[5] = test system: HeLa; test: Antiproliferative activity against human HeLa cells after 48 hrs by MTT assay; format: functional, cell-based
[6] = test system: HeLa; test: Induction of apoptosis in human HeLa cells assessed as late apoptotic cells at 1.25 uM after 24 hrs by Annexin-V-FITC/propidium iodide staining based flow cytometry (reference value: 1.72%); format: functional
How it was run: (§2)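 HeLa seeded at 2 × 10⁵ cells/well. Dose series was 0, 1.25, 2.5, 5 and 10 μM for 24 h; time course was 5 μM for 12, 24, 36 or 48 h. Trypsinized and washed in ice-cold PBS, then stained in binding buffer with Annexin V-FITC and PI for 10 min in the dark. Flow cytometry scored early (Annexin⁺/PI⁻) and late (Annexin⁺/PI⁺) apoptotic cells.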

[7] = test system: HeLa; test: Induction of apoptosis in human HeLa cells assessed as necrotic cells at 1.25 uM after 24 hrs by Annexin-V-FITC/propidium iodide staining based flow cytometry (reference value: 0.242%); format: functional; how it was run: as §2
[8] = test system: HeLa; test: Induction of apoptosis in human HeLa cells assessed as early apoptotic cells at 2.5 uM after 24 hrs by Annexin-V-FITC/propidium iodide staining based flow cytometry (reference value: 2.98%); format: functional; how it was run: as §2
[9] = test system: HeLa; test: Induction of apoptosis in human HeLa cells assessed as necrotic cells at 2.5 uM after 24 hrs by Annexin-V-FITC/propidium iodide staining based flow cytometry (reference value: 0.242%); format: functional; how it was run: as §2
[10] = test system: HeLa; test: Induction of apoptosis in human HeLa cells assessed as early apoptotic cells at 5 uM after 24 hrs by Annexin-V-FITC/propidium iodide staining based flow cytometry (reference value: 1.24 to 2.98%); format: functional; how it was run: as §2
[11] = test system: HeLa; test: Induction of apoptosis in human HeLa cells assessed as live cells at 10 uM after 24 hrs by Annexin-V-FITC/propidium iodide staining based flow cytometry (reference value: 94.6%); format: functional; how it was run: as §2
[12] = test system: HeLa; test: Induction of apoptosis in human HeLa cells assessed as early apoptotic cells at 10 uM after 24 hrs by Annexin-V-FITC/propidium iodide staining based flow cytometry (reference value: 2.98%); format: functional; how it was run: as §2
[13] = test system: HeLa; test: Induction of apoptosis in human HeLa cells assessed as live cells at 5 uM after 12 hrs by Annexin-V-FITC/propidium iodide staining based flow cytometry (reference value: 95.1%); format: functional; how it was run: as §2
[14] = test system: HeLa; test: Induction of apoptosis in human HeLa cells assessed as live cells at 5 uM after 48 hrs by Annexin-V-FITC/propidium iodide staining based flow cytometry (reference value: 95.1%); format: functional; how it was run: as §2
[15] = test system: HeLa; test: Induction of apoptosis in human HeLa cells assessed as early apoptotic cells at 5 uM after 48 hrs by Annexin-V-FITC/propidium iodide staining based flow cytometry (reference value: 1.24%); format: functional; how it was run: as §2
[16] = test system: HeLa; test: Induction of apoptosis in human HeLa cells assessed as late apoptotic cells at 5 uM after 48 hrs by Annexin-V-FITC/propidium iodide staining based flow cytometry (reference value: 2.57%); format: functional; how it was run: as §2
[17] = test system: HeLa; test: Induction of apoptosis in human HeLa cells assessed as necrotic cells at 5 uM after 48 hrs by Annexin-V-FITC/propidium iodide staining based flow cytometry (reference value: 1.12%); format: functional
How it was run: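 HeLa cells in DMEM with 10% FBS, penicillin/streptomycin, 37 °C, 5% CO₂; seeded 2 × 10⁵ cells/well in six-well plates, treated at 0, 1.25, 2.5, 5 and 10 μM for 24 h, or at 5 μM for 12, 24, 36 or 48 h. Cells trypsinized, washed in ice-cold PBS, stained in binding buffer with Annexin V-FITC and PI for 10 min in the dark, then analyzed by flow cytometry.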

[18] = test system: HeLa; test: Disruption of mitochondrial membrane potential in human HeLa cells assessed as collapse of the mitochondrial membrane potential at 1.25 uM after 12 hrs by JC1 staining based flow cytometry (reference value: 0.768%); format: functional
[19] = test system: HeLa; test: Disruption of mitochondrial membrane potential in human HeLa cells assessed as intact mitochondrial membrane at 1.25 uM after 12 hrs by JC1 staining based flow cytometry (reference value: 99.2%); format: functional
[20] = test system: HeLa; test: Disruption of mitochondrial membrane potential in human HeLa cells assessed as intact mitochondrial membrane at 2.5 uM after 12 hrs by JC1 staining based flow cytometry (reference value: 99.2%); format: functional
[21] = test system: HeLa; test: Disruption of mitochondrial membrane potential in human HeLa cells assessed as collapse of the mitochondrial membrane potential at 5 uM after 12 hrs by JC1 staining based flow cytometry (reference value: 0.768%); format: functional
[22] = test system: HeLa; test: Disruption of mitochondrial membrane potential in human HeLa cells after 12 hrs by JC1 staining based flow cytometry; format: functional, cell-based
[23] = test system: HeLa; test: Cell cycle arrest in human HeLa cells assessed as accumulation at G1 phase at 1.25 uM after 24 hrs by propidium iodide staining based flow cytometry (reference value: 55.51%); format: functional
[24] = test system: HeLa; test: Cell cycle arrest in human HeLa cells assessed as accumulation at S phase at 10 uM after 24 hrs by propidium iodide staining based flow cytometry (reference value: 18.16%); format: functional

`COc1ccc(-c2cc(COC(=O)COc3cc(O)c4c(=O)cc(-c5ccccc5)oc4c3)nn2-c2ccc(C)cc2)cc1` was tested, and the IC50 [1] was 0.23 µM, the IC50 [2] was 3.23 µM and the IC50 [3] was 10.4 µM. The IC50 [4] was 6.41 µM, the IC50 [5] was 1.12 µM and the Activity [6] was 5.16%. It also gave an Activity [7] of 1.18%, an Activity [8] of 16.6% and an Activity [9] of 0.332%. The Activity [10] was 31.6 - 34.7%, the Activity [11] was 51.4% and the Activity [12] was 36.8%. For the same compound, the Activity [13] was 67.7%, the Activity [14] was 18.1% and the Activity [15] was 73.2%. It also gave an Activity [16] of 7.54%, an Activity [17] of 1.43% and an Activity [18] of 3.1%. For the same compound, the Activity [19] was 96.5%, the Activity [20] was 93.4% and the Activity [21] was 9.32%. The Activity [22] was “Dose-dependent effect”, the Activity [23] was 62.63% and the Activity [24] was 14.82%.
